Data reported in ChEMBL document CHEMBL1124397, “A novel class of "GABAergic" agents: 1-aryl-3-(aminoalkylidene)oxindoles” (J Med Chem, 1989).

How the values were obtained:
[1] = molecular target: GABA-A receptor; anion channel (Rattus norvegicus) (UniProt O09028+P15431+P18506+P18508+P19969+P20236+P23574+P23576+P28471+P28473+P30191+P62813+P63079+P63138+Q91ZM7+Q9ES14); test: Antagonism of mercaptopropionic acid (MPA) induced convulsions in mouse; assay type: functional, organism-based
[2] = Ability to displace [3H]flunitrazepam ([3H]-FNP) binding to mouse brain after intraperitoneal administration at a dose 320 umol/kg; assay type: functional, organism-based; settings: at 320 µmol/kg
Summary of the method: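 Mice in groups of five got test agent or vehicle ip 1 h before iv [3H]FNP at 200 μCi/kg, then were killed 20 min later by cervical dislocation. Brains were frozen and homogenized in 40 volumes of ice-cold 50 mM Tris-HCl pH 7.7. Triplicate samples were filtered on glass fiber, washed with cold buffer and counted. Bound label is expressed as % of vehicle-treated mice.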

[3] = system: P23576; test: Administered at a dose 320 umol/kg intraperitoneally before [3H]Flunitrazepam ([3H]-FNP) in mouse brain expressed as percent of control; assay type: functional, tissue-based
P23576, sequence (P23576 whole entry): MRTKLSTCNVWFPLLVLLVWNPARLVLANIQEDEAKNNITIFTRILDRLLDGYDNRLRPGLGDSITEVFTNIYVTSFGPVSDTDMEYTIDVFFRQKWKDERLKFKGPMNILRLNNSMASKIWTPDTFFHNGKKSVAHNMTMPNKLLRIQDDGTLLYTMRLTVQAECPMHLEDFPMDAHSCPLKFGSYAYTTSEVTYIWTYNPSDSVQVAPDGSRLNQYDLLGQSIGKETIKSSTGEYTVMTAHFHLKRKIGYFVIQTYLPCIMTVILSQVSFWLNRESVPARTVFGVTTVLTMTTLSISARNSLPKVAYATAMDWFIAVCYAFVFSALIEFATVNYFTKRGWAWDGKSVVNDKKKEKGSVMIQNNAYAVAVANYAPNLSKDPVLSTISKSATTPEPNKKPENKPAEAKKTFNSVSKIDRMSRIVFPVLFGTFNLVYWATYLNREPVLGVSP
Summary of the method: (§1)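 Mice in groups of five received test compound or vehicle ip 1 h before 200 μCi/kg [3H]FNP iv and were killed 20 min later. Brains were homogenized in 40 volumes of ice-cold 50 mM Tris-HCl pH 7.7. Triplicate 1.0-mL samples were filtered on glass fiber, washed with cold buffer and counted. Bound FNP is given as % of vehicle-treated mice.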

[4] = system: Mus musculus; test: Compound was tested for enhancement of [3H]Flunitrazepam ([3H]FNP) binding to mouse brain after intraperitoneal administration at a dose 10uM/kg, expressed as percent of control; assay type: functional; summary of the method: as §1
[5] = system: Mus musculus; test: Compound was tested for enhancement of [3H]flunitrazepam ([3H]-FNP) binding to mouse brain after intraperitoneal administration at a dose 3.2uM/kg, expressed as percent of control; assay type: functional; summary of the method: as §1
[6] = system: Mus musculus; test: Compound was tested for enhancement of [3H]Flunitrazepam ([3H]FNP) binding to mouse brain after intraperitoneal administration at a dose 32uM/kg, expressed as percent of control; assay type: functional; summary of the method: as §1
[7] = Toxicity was measured in mouse by intraperitoneal administration; value ranges from 32-100; settings: in vivo, ip
Summary of the method: (§2)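 Mouse LD50 in mg/kg after sc or ip dosing, by the route named in each line.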

[8] = Toxicity measured in mouse by subcutaneous administration; assay type: organism-based; settings: in vivo, sc; summary of the method: as §2
[9] = system: Mus musculus; test: Activity to antagonise mercaptopropionic acid (MPA) induced convulsions in mouse after subcutaneous administration; assay type: functional; settings: sc
Summary of the method: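 Male Swiss CD mice (17–21 g), fasted 18 h, in groups of five. […] One hour later MPA 32 mg/kg ip. Protection meant no convulsions during 10 min of observation.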

[10] = system: Mus musculus; test: Activity to antagonise cyclic GMP after administration of isoniazid in mouse brain; value ranges from 1-3.2; assay type: functional
[11] = system: Mus musculus; test: Activity to antagonise cyclic GMP after administration of isoniazid in mouse brain; value ranges from 3.2-10; assay type: functional
[12] = system: Mus musculus; test: Activity tested to antagonise cyclic GMP after administration of isoniazid in mouse brain; assay type: functional
[13] = Toxicity was measured in mouse by intraperitoneal administration; settings: in vivo, ip; summary of the method: as §2

Structure (SMILES)	ED50 [1] [mg/kg]	other results
CN(C)/C=C1\C(=O)N(c2cccc(F)c2)c2ccccc21	39.9	–
CN(C)/C=C1\C(=O)N(c2cccc(Cl)c2)c2ccc(Cl)cc21	> 100	–
CN(C)/C=C1\C(=O)N(c2cccc(C(F)(F)F)c2)c2ccccc21	22.2	[3H]flunitrazepam binding [2]: 131%
Cc1ccccc1N1C(=O)/C(=C\N(C)C)c2ccccc21	18	–
CN1CCC/C1=C1/C(=O)N(c2ccc(Cl)cc2)c2ccccc21	> 56	Control [3]: 127%
CCC/N=C/c1c(O)n(-c2cccc(Cl)c2)c2ccccc12	> 56	–
Oc1c(C2=NCCCCC2)c2ccccc2n1-c1cccc(Cl)c1	> 100	Control [3]: 138%
CN(C)/C=C1\C(=O)N(c2cccc(-c3ccccc3)c2)c2ccccc21	> 100	–
C/C(=C1/C(=O)N(c2ccccc2)c2cc(Cl)ccc21)N1CCCC1	> 56	[3H]flunitrazepam binding [2]: 213%
COc1ccc2c(c1)/C(=C/N(C)C)C(=O)N2c1cccc(Cl)c1	> 100	–
COc1ccc(N2C(=O)/C(=C3/CCCN3C)c3ccccc32)cc1Cl	–	Control [4]: 128%; Control [5]: 115%; Control [6]: 159%; Control [3]: 220%; LD50 [7]: 32 mg/kg; LD50 [8]: ≥ 320 mg/kg; ED50 [9]: 3.6 mg/kg
CN(C)/C=C1\C(=O)N(c2cccc(Cl)c2)c2cccc(Cl)c21	> 100	–
CN(C)/C=C1\C(=O)N(c2ccc(Cl)cc2)c2ccccc21	> 100	–
COc1ccc(N2C(=O)/C(=C3/CCCN3C)c3ccccc32)cc1F	5.6	Control [3]: 225%
CN(/C=C1\C(=O)N(c2cccc(Cl)c2)c2ccccc21)c1ccccc1	> 100	[3H]flunitrazepam binding [2]: 133%
N=C(c1c(O)n(-c2cccc(Cl)c2)c2ccccc12)C(F)(F)F	> 56	–
N=Cc1c(O)n(-c2cccc(Cl)c2)c2ccccc12	22.1	[3H]flunitrazepam binding [2]: 134%
COc1ccc(N2C(=O)/C(=C\N(C)C)c3ccccc32)cc1F	6.6	[3H]flunitrazepam binding [2]: 194%
O=C1/C(=C\N2CCOCC2)c2ccccc2N1c1cccc(Cl)c1	> 100	[3H]flunitrazepam binding [2]: 121%
CSc1ccc(N2C(=O)/C(=C\N(C)C)c3ccccc32)cc1	56	–
CN(C)/C=C1\C(=O)N(c2ccccc2)c2ccccc21	> 100	–
CCO/C=C1\C(=O)N(c2cccc(Cl)c2)c2ccccc21	> 100	–
COc1c(C)cc(N2C(=O)/C(=C\N(C)C)c3ccccc32)cc1Cl	15.3	–
O=C1/C(=C\N2CCCCC2)c2ccccc2N1c1cccc(Cl)c1	> 56	[3H]flunitrazepam binding [2]: 131%
CN(C)/C=C1\C(=O)N(c2cccc(Br)c2)c2ccccc21	> 100	–
O=C1/C(=C\n2ccnc2)c2ccccc2N1c1cccc(Cl)c1	> 100	Control [3]: 139%

Structure (SMILES)	ED50 [1] [mg/kg]	other results
CN1CCCC/C1=C1/C(=O)N(c2cccc(Cl)c2)c2ccccc21	> 100	Control [3]: 135%
CN(/C=C1\C(=O)N(c2cccc(Cl)c2)c2ccccc21)Cc1ccccc1	> 100	Control [3]: 135%
CN(C)/C=C1\C(=O)N(c2cccc(Cl)c2)c2ccccc21	26.1	ED50 [10]: 1 mg/kg
CCOc1cccc(N2C(=O)/C(=C\N(C)C)c3ccccc32)c1	27.9	–
COc1ccc(N2C(=O)/C(=C(/C)N(C)C)c3ccccc32)cc1	> 100	–
Oc1c(C2=NCCCCC2)c2ccccc2n1-c1ccccc1	> 100	–
CN(C)/C(=C1\C(=O)N(c2cccc(Cl)c2)c2ccccc21)c1ccccc1	> 100	–
CN1CCC/C1=C1/C(=O)N(c2ccccc2)c2cc(Cl)ccc21	> 100	Control [3]: 158%
COc1ccc(-n2c(O)c(C3=NCCC3)c3ccccc32)cc1F	56	–
Cc1ccc(N2C(=O)/C(=C\N(C)C)c3ccccc32)cc1	56	–
C/N=C\c1c(O)n(-c2cccc(Cl)c2)c2ccccc12	> 100	[3H]flunitrazepam binding [2]: 119%
CN(C)/C=C1\C(=O)N(c2cccc([N+](=O)[O-])c2)c2ccccc21	> 100	[3H]flunitrazepam binding [2]: 171%
O=C1/C(=C2/CCCN2Cc2ccccc2)c2ccccc2N1c1cccc(Cl)c1	> 100	Control [3]: 149%
C/C(=C1/C(=O)N(c2ccccc2)c2cc(Cl)ccc21)N(C)C	35.9	–
CCc1cccc(N2C(=O)/C(=C\N(C)C)c3ccccc32)c1	14.1	–
CN(C)/C=C1\C(=O)N(c2cccc(C(=O)N(C)C)c2)c2ccccc21	> 100	–
COc1ccc(N2C(=O)/C(=C\N(C)C)c3ccccc32)cc1C	9.1	–
COc1ccc(Cl)cc1N1C(=O)/C(=C\N(C)C)c2ccccc21	> 100	[3H]flunitrazepam binding [2]: 149%
CN(C)/C=C1\C(=O)N(c2cccc(Cl)c2)c2c(Cl)cccc21	> 100	[3H]flunitrazepam binding [2]: 169%
COc1ccc(N2C(=O)/C(=C(/C)N(C)C)c3ccccc32)cc1Cl	2.8	–
CN(C)/C=C1\C(=O)N(c2ccccc2Cl)c2ccccc21	> 100	ED50 [11]: 3.2 mg/kg
CCN1CCC/C1=C1/C(=O)N(c2cccc(Cl)c2)c2ccccc21	> 100	Control [3]: 164%
CN(C)/C=C1\C(=O)N(c2cccc(Cl)c2)c2cc(Cl)ccc21	> 100	–
CN1CCC/C1=C1/C(=O)N(c2ccccc2)c2cccc(Cl)c21	> 100	Control [3]: 190%
CN(C)/C=C1\C(=O)N(c2cccc(C#N)c2)c2ccccc21	> 100	[3H]flunitrazepam binding [2]: 192%
COc1cccc(N2C(=O)/C(=C\N(C)C)c3ccccc32)c1	27.9	[3H]flunitrazepam binding [2]: 217%; ED50 [12]: < 10 mg/kg

Structure (SMILES)	ED50 [1] [mg/kg]	other results
CN1CCC/C1=C1/C(=O)N(c2cccc(C#N)c2)c2ccccc21	> 100	Control [3]: 121%
CN1CCC/C1=C1/C(=O)N(c2cccc(Cl)c2)c2cc(Cl)ccc21	> 100	Control [3]: 189%
CC(=N)c1c(O)n(-c2ccccc2)c2cc(Cl)ccc12	> 56	–
CCN(/C=C1\C(=O)N(c2cccc(Cl)c2)c2ccccc21)CC	18	–
CN(C)/C=C1\C(=O)N(c2ccccc2)c2cc(Cl)ccc21	> 100	–
O=C1/C(=C\N2CCCC2)c2ccccc2N1c1cccc(Cl)c1	> 100	–
CC(=N)c1c(O)n(-c2cccc(Cl)c2)c2ccccc12	> 100	[3H]flunitrazepam binding [2]: 103%
O=C1/C(=C2/CCCN2c2ccccc2)c2ccccc2N1c1cccc(Cl)c1	> 100	Control [3]: 125%
CN(C)C(=O)c1cccc(N2C(=O)/C(=C3/CCCN3C)c3ccccc32)c1	> 100	Control [3]: 164%
CN(C)/C=C1\C(=O)N(c2ccc(N(C)C)cc2)c2ccccc21	> 100	–
COc1ccc(N2C(=O)/C(=C\N(C)C)c3ccccc32)cc1	48.2	[3H]flunitrazepam binding [2]: 153%
C/C(=C1/C(=O)N(c2cccc(C)c2)c2ccccc21)N(C)C	17.8	–
COc1ccc(N2C(=O)/C(=C(/C)N(C)C)c3ccccc32)cc1F	> 100	[3H]flunitrazepam binding [2]: 157%
CN(C)/C=C1\C(=O)N(c2cccc(C=O)c2)c2ccccc21	> 100	–
CN1CCC/C1=C1/C(=O)N(c2ccccc2)c2ccccc21	> 100	Control [3]: 143%
NC(=O)CCC/N=C(\c1ccc(Cl)cc1)c1cc(F)ccc1O [PROGABIDE]	> 100	ED50 [12]: < 32 mg/kg; LD50 [13]: ~1000 mg/kg; LD50 [8]: > 1000 mg/kg
Oc1c(/C=N/Cc2ccccc2)c2ccccc2n1-c1cccc(Cl)c1	> 100	–
COc1ccc(N2C(=O)/C(=C\N(C)C)c3ccccc32)cc1OC	> 100	[3H]flunitrazepam binding [2]: 138%; ED50 [12]: < 10 mg/kg
CN(C)/C=C1\C(=O)N(c2cc(Cl)ccc2Cl)c2ccccc21	> 100	[3H]flunitrazepam binding [2]: 147%; ED50 [12]: ~10 mg/kg
CN(C)/C=C1\C(=O)N(c2cc(Cl)cc(Cl)c2)c2ccccc21	> 100	[3H]flunitrazepam binding [2]: 153%
C/C(=C1/C(=O)N(c2cccc(Cl)c2)c2ccccc21)N(C)C	13.3	ED50 [12]: 1 mg/kg
CN(C)/C=C1\C(=O)N(c2cccc(O)c2)c2ccccc21	> 100	–
CCCN(/C=C1\C(=O)N(c2cccc(Cl)c2)c2ccccc21)CCC	> 100	–
COc1ccc(N2C(=O)/C(=C\N(C)C)c3ccccc32)cc1Cl	7.2	[3H]flunitrazepam binding [2]: 244%
O=C1/C(=C2/CCCN2Cc2ccc(Cl)cc2)c2ccccc2N1c1cccc(Cl)c1	> 100	Control [3]: 131%
Cc1cccc(N2C(=O)/C(=C\N(C)C)c3ccccc32)c1	14.1	[3H]flunitrazepam binding [2]: 184%
